Source: PMC3932990 (Journal of medicinal chemistry, 2013)

Key:
[1] = target: T1, RPA70N (Homo sapiens, UniProt P27694); assay: NMR-based titration, binding to RPA70N; details: linked compound vs fragments
[2] = target: T1, RPA70N; assay: ATRIP-based FPA competition assay; format: binding; details: from FPA-derived Kd
Procedure, shortened: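 Competitive fluorescence polarization anisotropy. Buffer: 50 mM HEPES, 75 mM NaCl, 5 mM DTT, pH 7.5, 5% DMSO. Test compound run as 10-point 3-fold series, 500–0.025 µM final. 4-parameter logistic IC50 converted to Kd.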

increase in affinity with respect to the starting fragments [1] [fold] | ligand efficiency (LE) [2] | SMILES
> 20 |  | Cc1cccc(-n2nc(C(=O)O)cc2-c2ccc(OCc3ccc(-c4ccc(C(=O)O)o4)cc3)cc2)c1 [compound 7, 5-(4-((4-(5-Carboxyfuran-2-yl)benzyl)oxy)phenyl)-1-(m-tolyl)-1H-pyrazole-3-carboxylic acid]
 | 0.18 | O=C(O)c1cc(-c2ccc(CNC(=O)c3ccc(-c4ccc(C(=O)O)o4)cc3Cl)cc2)n(-c2ccc(Cl)c(Cl)c2)n1 [compound 22, 5-(4-((4-(5-Carboxyfuran-2-yl)-2-chlorobenzamido)methyl)phenyl)-1-(3,4-dichlorophenyl)-1H-pyrazole-3-carboxylic acid]
 | 0.23 | O=C(O)c1cc(-c2ccc(CNC(=S)c3ccc(-c4ccc(C(=O)O)o4)cc3Cl)cc2)n(-c2ccc(Cl)c(Cl)c2)n1 [compound 8, 5-(4-((4-(5-Carboxyfuran-2-yl)-2-chlorophenylthioamido)methyl)phenyl)-1-(3,4-dichlorophenyl)-1H-pyrazole-3-carboxylic acid]
